Assay results reported in ChEMBL document CHEMBL5260824, “9-Deazapurines as Broad-Spectrum Inhibitors of the ABC Transport Proteins P-Glycoprotein, Multidrug Resistance-Associated Protein 1, and Breast Cancer Resistance Protein” (J Med Chem, 2017).

Key:
[1] = target: ATP-dependent translocase ABCB1 (Homo sapiens, UniProt P08183); test: Inhibition of P-gp (unknown origin) incubated for 30 mins by calcein AM analysis
Outline: (§1)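 A2780/ADR cells (doxorubicin-selected, P-gp overexpressing), about 30,000 per well in Krebs-HEPES buffer pH 7.4, incubated 30 min at 37 °C with compound (100 nM–100 µM added solutions). Calcein AM (3.125 µM solution added) then fluorescence read every 60 s at 37 °C, ex 485/em 520 nm; slope over minutes 5–30 plotted vs log concentration. Cyclosporine A 10 µM = 100% inhibition, buffer = 0%.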

[2] = target: Multidrug resistance-associated protein 1 (Homo sapiens, UniProt P33527); test: Inhibition of MRP1 in human NCI-H69AR cells incubated for 180 mins in presence of daunorubicin by flow cytometry analysis; assay type: cell-based
Outline: (§2)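 H69AR cells (doxorubicin-selected small cell lung cancer, RPMI-1640/20% FBS), about 60,000 per well, preincubated 15 min with compound (100 nM–100 µM added solutions, in unsupplemented medium), then daunorubicin (30 µM solution added); steady state after 180 min, 37 °C, 5% CO2. Cells resuspended; flow cytometry, 488 nm excitation, FL3 (≥670 nm). Reference inhibitor 75 at 10 µM = 100%; Imax relative to it.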

[3] = target: T1, Broad substrate specificity ATP-binding cassette transporter ABCG2 (Homo sapiens, UniProt Q9UNQ0); test: Inhibition of BCRP (unknown origin) expressed in dog MDCK-II cells using pheophorbide A as substrate preincubated for 20 mins followed by substrate addition and measured after 120 mins by flow cytometry analysis; assay type: cell-based
T1 sequence (Q9UNQ0 whole entry): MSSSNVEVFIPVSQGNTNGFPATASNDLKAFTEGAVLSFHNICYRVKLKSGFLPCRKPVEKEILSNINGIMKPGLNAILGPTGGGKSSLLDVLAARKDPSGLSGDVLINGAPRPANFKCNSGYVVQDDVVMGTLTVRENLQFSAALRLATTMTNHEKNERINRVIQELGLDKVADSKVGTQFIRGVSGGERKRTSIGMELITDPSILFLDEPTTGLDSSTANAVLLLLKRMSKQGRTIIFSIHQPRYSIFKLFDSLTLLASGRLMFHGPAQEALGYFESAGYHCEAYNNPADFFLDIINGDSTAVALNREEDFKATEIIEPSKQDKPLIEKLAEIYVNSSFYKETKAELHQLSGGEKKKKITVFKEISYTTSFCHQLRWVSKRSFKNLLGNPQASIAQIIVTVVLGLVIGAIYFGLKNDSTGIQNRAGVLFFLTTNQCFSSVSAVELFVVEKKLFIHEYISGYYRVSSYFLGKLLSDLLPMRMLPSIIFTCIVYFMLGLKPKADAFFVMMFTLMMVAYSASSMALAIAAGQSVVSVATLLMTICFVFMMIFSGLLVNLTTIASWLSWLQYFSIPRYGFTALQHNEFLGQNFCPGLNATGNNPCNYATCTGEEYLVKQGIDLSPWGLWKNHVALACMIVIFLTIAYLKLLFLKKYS
Outline: (§3)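 MDCK II cells transfected with human wild-type BCRP cDNA C-terminally fused to GFP, grown in DMEM/10% FBS. About 45,000 cells per well preincubated 20 min at 37 °C, 5% CO2 with compound (100 nM–100 µM added solutions), then pheophorbide A (5 µM solution added) for 120 min to steady state. Resuspended; flow cytometry, 488 nm excitation, FL3 (≥670 nm); GFP in FL1. Reference inhibitor 24 at 10 µM = 100%.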

P-gp (ABCB1) [4] = target: T2, P-gp (ABCB1) (Homo sapiens, UniProt P08183); test: Inhibition of P-gp (unknown origin) at 10 uM incubated for 30 mins by calcein AM analysis relative to control; conditions: probe calcein AM; outline: as §1
MRP1 [5] = target: T3, MRP1 (Homo sapiens, UniProt P33527); test: Inhibition of MRP1 in human NCI-H69AR cells at 10 uM incubated for 180 mins in presence of daunorubicin by flow cytometry analysis relative to control; assay type: cell-based; conditions: probe daunorubicin; outline: as §2
BCRP (ABCG2) = target: T4, BCRP (ABCG2) (Homo sapiens, UniProt Q9UNQ0); test: Inhibition of BCRP (unknown origin) expressed in dog MDCK-II cells at 10 uM using pheophorbide A as substrate preincubated for 20 mins followed by substrate addition and measured after 120 mins by flow cytometry analysis relative to control; assay type: cell-based; conditions: probe pheophorbide A; outline: as §3
T4 sequence (Q9UNQ0 whole entry): T1 sequence (Q9UNQ0 whole entry)

P-gp (ABCB1) [6] = target: T2, P-gp (ABCB1); test: Inhibition of P-gp (unknown origin) expressed in dog MDCK-MDR1cells assessed as maximum inhibition at 10 uM by calcein AM accumulation assay relative to control; assay type: cell-based; conditions: MDCK-MDR1 cells, probe calcein AM
MRP1 [7] = target: T3, MRP1; test: Inhibition of MRP1 in human NCI-H69AR cells assessed as maximum inhibition at 10 uM incubated for 180 mins in presence of daunorubicin by flow cytometry analysis relative to control; assay type: cell-based; conditions: probe daunorubicin; outline: as §2

ATP-dependent translocase ABCB1, sequence (P08183 whole entry): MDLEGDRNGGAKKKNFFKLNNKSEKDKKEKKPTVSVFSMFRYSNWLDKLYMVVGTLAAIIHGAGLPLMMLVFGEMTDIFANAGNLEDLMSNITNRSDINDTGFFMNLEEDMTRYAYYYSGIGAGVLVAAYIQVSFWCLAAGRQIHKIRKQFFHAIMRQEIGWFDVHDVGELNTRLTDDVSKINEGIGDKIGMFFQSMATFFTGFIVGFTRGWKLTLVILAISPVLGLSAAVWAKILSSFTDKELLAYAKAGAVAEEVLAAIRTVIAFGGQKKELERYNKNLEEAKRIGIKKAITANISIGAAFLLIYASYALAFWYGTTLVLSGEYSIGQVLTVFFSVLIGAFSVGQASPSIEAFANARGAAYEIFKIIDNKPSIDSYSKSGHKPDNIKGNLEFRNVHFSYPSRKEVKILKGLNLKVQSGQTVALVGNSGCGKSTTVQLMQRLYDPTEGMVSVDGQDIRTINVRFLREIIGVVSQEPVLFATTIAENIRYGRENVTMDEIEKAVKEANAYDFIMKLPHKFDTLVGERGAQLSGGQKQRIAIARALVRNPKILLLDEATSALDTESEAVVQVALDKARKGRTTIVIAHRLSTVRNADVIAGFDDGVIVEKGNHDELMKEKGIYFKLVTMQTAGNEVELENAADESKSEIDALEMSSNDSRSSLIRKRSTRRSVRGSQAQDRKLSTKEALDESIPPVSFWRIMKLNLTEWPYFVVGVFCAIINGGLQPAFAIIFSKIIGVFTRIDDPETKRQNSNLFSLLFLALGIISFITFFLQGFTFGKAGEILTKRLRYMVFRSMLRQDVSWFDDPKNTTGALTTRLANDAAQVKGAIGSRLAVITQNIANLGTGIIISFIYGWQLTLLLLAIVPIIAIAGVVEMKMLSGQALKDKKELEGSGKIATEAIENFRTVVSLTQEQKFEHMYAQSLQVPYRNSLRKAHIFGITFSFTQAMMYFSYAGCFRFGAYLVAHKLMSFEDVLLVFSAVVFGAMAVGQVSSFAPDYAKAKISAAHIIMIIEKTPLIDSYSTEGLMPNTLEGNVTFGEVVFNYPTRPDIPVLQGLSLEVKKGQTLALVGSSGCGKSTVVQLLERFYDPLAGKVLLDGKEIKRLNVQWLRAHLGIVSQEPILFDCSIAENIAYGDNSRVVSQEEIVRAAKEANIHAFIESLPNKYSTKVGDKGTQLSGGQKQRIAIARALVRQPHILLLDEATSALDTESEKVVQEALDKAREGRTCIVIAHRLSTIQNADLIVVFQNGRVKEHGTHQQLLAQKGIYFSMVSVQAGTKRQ
T2 sequence (P08183 whole entry): as above
T3 sequence (P33527 whole entry): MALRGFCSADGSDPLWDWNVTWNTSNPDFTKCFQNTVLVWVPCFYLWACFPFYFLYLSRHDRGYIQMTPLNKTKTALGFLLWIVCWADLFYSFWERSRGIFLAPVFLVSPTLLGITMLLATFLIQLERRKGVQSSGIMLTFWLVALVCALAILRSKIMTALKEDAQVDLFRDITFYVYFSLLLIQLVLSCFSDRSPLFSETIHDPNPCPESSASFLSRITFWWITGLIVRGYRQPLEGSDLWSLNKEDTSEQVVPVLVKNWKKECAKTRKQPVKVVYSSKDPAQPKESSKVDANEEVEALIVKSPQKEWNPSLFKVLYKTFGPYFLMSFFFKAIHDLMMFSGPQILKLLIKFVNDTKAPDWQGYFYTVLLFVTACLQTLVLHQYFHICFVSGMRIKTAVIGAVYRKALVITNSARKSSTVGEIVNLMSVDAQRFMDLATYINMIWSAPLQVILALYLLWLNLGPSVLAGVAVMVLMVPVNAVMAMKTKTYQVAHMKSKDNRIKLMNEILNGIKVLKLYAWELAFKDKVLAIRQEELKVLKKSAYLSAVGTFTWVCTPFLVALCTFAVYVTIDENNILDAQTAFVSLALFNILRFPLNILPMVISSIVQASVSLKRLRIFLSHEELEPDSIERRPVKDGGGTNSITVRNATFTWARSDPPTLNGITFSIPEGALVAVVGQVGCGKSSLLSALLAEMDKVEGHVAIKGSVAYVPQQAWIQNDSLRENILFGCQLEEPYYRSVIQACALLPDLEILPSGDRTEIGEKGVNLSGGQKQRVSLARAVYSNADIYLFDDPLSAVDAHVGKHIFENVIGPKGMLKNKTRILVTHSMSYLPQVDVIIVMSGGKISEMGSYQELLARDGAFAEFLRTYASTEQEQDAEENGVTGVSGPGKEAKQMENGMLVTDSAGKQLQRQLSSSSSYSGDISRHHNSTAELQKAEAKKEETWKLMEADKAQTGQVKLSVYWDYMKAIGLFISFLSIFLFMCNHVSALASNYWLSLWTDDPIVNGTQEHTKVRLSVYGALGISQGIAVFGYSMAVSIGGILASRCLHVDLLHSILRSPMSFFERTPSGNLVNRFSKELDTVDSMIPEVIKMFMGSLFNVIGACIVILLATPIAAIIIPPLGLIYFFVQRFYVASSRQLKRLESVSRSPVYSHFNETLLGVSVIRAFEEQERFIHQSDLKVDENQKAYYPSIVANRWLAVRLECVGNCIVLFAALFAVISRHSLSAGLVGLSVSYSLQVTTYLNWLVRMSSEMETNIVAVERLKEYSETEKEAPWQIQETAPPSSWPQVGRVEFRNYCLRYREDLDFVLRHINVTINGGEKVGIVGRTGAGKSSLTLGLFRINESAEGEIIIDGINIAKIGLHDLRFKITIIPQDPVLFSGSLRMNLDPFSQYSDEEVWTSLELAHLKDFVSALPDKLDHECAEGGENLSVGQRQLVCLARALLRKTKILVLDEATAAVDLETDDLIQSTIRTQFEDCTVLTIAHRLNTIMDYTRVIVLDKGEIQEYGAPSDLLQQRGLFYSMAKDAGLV
Multidrug resistance-associated protein 1, sequence (P33527 whole entry): as above

SMILES | IC50 [1] [nM] | IC50 [2] [nM] | IC50 [3] [nM] | inhibition at 0.5 h, 10 µM (P-gp (ABCB1) [4]) [%] | inhibition at 3 h, 10 µM (MRP1 [5]) [%] | inhibition at 2 h, 10 µM (BCRP (ABCG2)) [%] | inhibition at 10 µM (P-gp (ABCB1) [6]) [%] | inhibition at 3 h, 10 µM (MRP1 [7]) [%]
c1ccc(CN2CCN(c3ncnc4c3[nH]c3ccccc34)CC2)cc1 | 9490 | 363 | 6080 | > 25 | > 25 | > 25 | 30 | 60
N#Cc1c2n(c3c(N4CCN(CCc5ccccc5)CC4)ncnc13)CCCC2 | 9630 |  |  |  |  |  |  | 
N#Cc1c2n(c3c(N4CCN(Cc5ccc6c(c5)OCO6)CC4)ncnc13)CCCC2 | 13900 | 322 | 14600 | > 25 | > 25 | > 25 |  | 
CCn1cc(C#N)c2ncnc(N3CCN(CCc4c[nH]c5ccccc45)CC3)c21 |  | 855 | 13800 |  | > 25 | > 25 |  | 
N#Cc1c2n(c3c(N4CCN(CCc5ccncc5)CC4)ncnc13)CCCCC2 |  | 1140 | 12400 | > 25 | 25 | > 25 |  | 
COc1ccccc1-n1cc(C#N)c2ncnc(N3CCN(Cc4ccccc4)CC3)c21 | 19100 | 327 | 37900 | > 25 | > 25 | > 25 |  | 
CCOc1ccc(-n2cc(C#N)c3ncnc(N4CCN(CCc5ccccc5)CC4)c32)cc1 |  | 1320 |  | > 25 | > 25 | > 25 |  | 
N#Cc1c2n(c3c(N4CCN(Cc5ccc6c(c5)OCO6)CC4)ncnc13)CCCCC2 | 5710 | 1020 | 23700 | > 25 | > 25 | > 25 |  | 
N#Cc1cn(-c2ccccc2)c2c(N3CCN(CCc4c[nH]c5ccccc45)CC3)ncnc12 | 1280 | 328 |  | > 25 | > 25 | > 25 |  | 
N#Cc1cn(CCc2ccccc2)c2c(N3CCN(CCc4c[nH]c5ccccc45)CC3)ncnc12 | 1640 | 524 | 1390 | > 25 | > 25 | > 25 |  | 
N#Cc1c2n(c3c(N4CCN(c5ccccn5)CC4)ncnc13)CCCC2 |  | 1020 | 4860 | > 25 | 25 | > 25 |  | 
c1ccc(CCN2CCN(c3ncnc4c3[nH]c3ccccc34)CC2)nc1 | 10700 | 345 | 11600 | > 25 | > 25 | > 25 | 30 | 60
O=C(c1ccco1)N1CCN(c2ncnc3c2[nH]c2ccccc23)CC1 |  | 169 | 6060 | > 25 | > 25 | > 25 | 30 | 60
CCOc1ccc(-n2cc(C#N)c3ncnc(N4CCN(Cc5ccccc5)CC4)c32)cc1 | 7290 | 859 |  | > 25 | > 25 | > 25 |  | 
N#Cc1cn(Cc2ccccc2)c2c(N3CCN(CCc4c[nH]c5ccccc45)CC3)ncnc12 | 4480 | 405 | 4070 | > 25 | > 25 | > 25 |  | 
c1ccc(N2CCN(c3ncnc4c3[nH]c3ccccc34)CC2)nc1 | 5000 | 495 | 1810 | > 25 | > 25 | > 25 | 30 | 

SMILES | IC50 [1] [nM] | IC50 [2] [nM] | IC50 [3] [nM] | inhibition at 0.5 h, 10 µM (P-gp (ABCB1) [4]) [%] | inhibition at 3 h, 10 µM (MRP1 [5]) [%] | inhibition at 2 h, 10 µM (BCRP (ABCG2)) [%] | inhibition at 10 µM (P-gp (ABCB1) [6]) [%] | inhibition at 3 h, 10 µM (MRP1 [7]) [%]
N#Cc1c2n(c3c(NCCc4c[nH]c5ccccc45)ncnc13)CCCC2 |  | 957 |  | > 25 | 25 | > 25 |  | 
c1ccc2c(CCN3CCN(c4ncnc5c4[nH]c4ccccc45)CC3)c[nH]c2c1 | 3500 | 921 | 6210 | > 25 | > 25 | > 25 | 30 | 60
CCCn1cc(C#N)c2ncnc(N3CCN(CCc4c[nH]c5ccccc45)CC3)c21 |  | 468 |  |  | > 25 |  |  | 
N#Cc1c2n(c3c(N4CCN(CCc5ccncc5)CC4)ncnc13)CCCC2 |  | 672 | 27800 | > 25 | 25 | > 25 |  | 
N#Cc1c2n(c3c(N4CCN(C(=O)c5ccco5)CC4)ncnc13)CCCCC2 |  | 1010 | 12900 | > 25 | > 25 | > 25 |  | 
c1ccc(C(c2ccccc2)N2CCN(c3ncnc4c3[nH]c3ccccc34)CC2)cc1 | 2330 | 409 | 1380 | > 25 | > 25 | > 25 | 30 | 60
N#Cc1cn(CCc2ccccc2)c2c(N3CCN(Cc4ccc5c(c4)OCO5)CC3)ncnc12 |  | 1800 |  | > 25 | > 25 | > 25 |  | 
Cn1cc(C#N)c2ncnc(N3CCN(CCc4c[nH]c5ccccc45)CC3)c21 |  | 337 |  |  | > 25 |  |  | 
c1ccc(N2CCN(c3ncnc4c3[nH]c3ccccc34)CC2)cc1 |  | 146 | 1100 | > 25 | > 25 | > 25 | 30 | 60
N#Cc1c2n(c3c(N4CCN(c5ccccn5)CC4)ncnc13)CCCCC2 |  |  |  | > 25 | 25 | > 25 |  | 
N#Cc1c2n(c3c(N4CCN(CCc5c[nH]c6ccccc56)CC4)ncnc13)CCCCC2 | 1710 | 289 |  | > 25 | 25 | > 25 |  | 
N#Cc1c2n(c3c(N4CCN(C(=O)c5ccco5)CC4)ncnc13)CCCC2 |  | 883 | 29500 | > 25 | > 25 | > 25 |  | 
COc1ccccc1-n1cc(C#N)c2ncnc(N3CCN(CCc4ccccc4)CC3)c21 |  | 638 |  | > 25 | > 25 | > 25 |  | 
N#Cc1cn(-c2ccccc2)c2c(N3CCN(Cc4ccc5c(c4)OCO5)CC3)ncnc12 |  | 751 |  | > 25 | > 25 | > 25 |  | 
N#Cc1cn(C2CC2)c2c(N3CCN(CCc4c[nH]c5ccccc45)CC3)ncnc12 | 3850 | 316 | 18900 | > 25 | > 25 | > 25 |  | 
